For 30 molecules, MIC results are on record in ChEMBL document CHEMBL1240433, “Design, synthesis, and antitubercular evaluation of novel series of 3-benzofuran-5-aryl-1-pyrazolyl-pyridylmethanone and 3-benzofuran-5-aryl-1-pyrazolylcarbonyl-4-oxo-naphthyridin analogs” (Eur J Med Chem, 2010).

Values after ≈ are worked out from the molar mass of the structure shown.

This test deals with Mycobacterium tuberculosis. In words: Antitubercular activity against multidrug-resistant Mycobacterium tuberculosis H37Rv after 6 weeks. The test is classed as functional. Summed up:
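Lowenstein-Jensen slope assay. DMSO stocks of 250 and 10 µg/mL were each mixed 0.8 mL into 7.2 mL L.J. medium, then inspissated at 75-80 °C for 3 days. A loopful of culture was dispersed with glass beads in sterile water by vortexing for 2 min and streaked onto the slopes. DMSO-only and drug-free media served as controls. Bacterial counts were read after 6 weeks at 37 °C.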
Consider `O=C(O)c1ccccc1C1CC(c2cc3ccccc3o2)=NN1C(=O)c1ccncc1` (stereo not given), for which 3.2 µg/mL (≈ 7.78 µM) was the least that counted as inhibitory (MIC). In the case of `O=C(c1ccncc1)N1N=C(c2cc3ccccc3o2)CC1c1cccc([N+](=O)[O-])c1` (stereo not given), the minimal inhibitory concentration (MIC) (usually the least concentration at which growth counts as inhibited) was 6.9 µg/mL (≈ 16.7 µM).

For `CCn1cc(C(=O)N2N=C(c3cc4ccccc4o3)CC2c2ccccc2Cl)c(=O)c2ccc(C)nc21` (stereo not given), the minimal inhibitory concentration (MIC) came out at 8.4 µg/mL (≈ 16.4 µM).

For `COc1ccc(C2CC(c3cc4ccccc4o3)=NN2C(=O)c2ccncc2)c(O)c1` (stereo not given), the MIC was found to be 4.5 µg/mL (≈ 10.9 µM). The result for `NNC(=O)c1ccncc1` [ISONIAZID] reads 8.5 µg/mL (≈ 62 µM).

`CN(C)c1ccc(C2CC(c3cc4ccccc4o3)=NN2C(=O)c2ccncc2)cc1` (stereo not given): the minimal inhibitory concentration (MIC) stood at 11.5 µg/mL (≈ 28 µM). With `CCn1cc(C(=O)N2N=C(c3cc4ccccc4o3)CC2c2ccc(O)cc2)c(=O)c2ccc(C)nc21` (stereo not given), the lowest concentration to inhibit growth (MIC) was 3.8 µg/mL (≈ 7.72 µM). With `CCn1cc(C(=O)N2N=C(c3cc4ccccc4o3)CC2c2ccccc2OC)c(=O)c2ccc(C)nc21` (stereo not given), the minimum inhibitory concentration (MIC) amounted to 8.5 µg/mL (≈ 16.8 µM). `CCn1cc(C(=O)N2N=C(c3cc4ccccc4o3)CC2/C=C/c2ccccc2)c(=O)c2ccc(C)nc21` (stereo not given) yielded an MIC of 7.4 µg/mL (≈ 14.7 µM). The result for `CCn1cc(C(=O)N2N=C(c3cc4ccccc4o3)CC2c2ccccc2)c(=O)c2ccc(C)nc21` (stereo not given) reads 10.8 µg/mL (≈ 22.7 µM); that for `CCn1cc(C(=O)N2N=C(c3cc4ccccc4o3)CC2c2cccc([N+](=O)[O-])c2)c(=O)c2ccc(C)nc21` (stereo not given), 3.7 µg/mL (≈ 7.09 µM); that for `COc1ccc(C2CC(c3cc4ccccc4o3)=NN2C(=O)c2ccncc2)cc1` (stereo not given), 5.5 µg/mL (≈ 13.8 µM). On to `O=C(c1ccncc1)N1N=C(c2cc3ccccc3o2)CC1c1ccc(O)cc1` (stereo not given), for which the lowest concentration to inhibit growth (MIC) was 6.2 µg/mL (≈ 16.2 µM). The molecule `CCn1cc(C(=O)N2N=C(c3cc4ccccc4o3)CC2c2ccccc2O)c(=O)c2ccc(C)nc21` (stereo not given) registered an MIC of 6.4 µg/mL (≈ 13 µM).

`COc1ccccc1C1CC(c2cc3ccccc3o2)=NN1C(=O)c1ccncc1` (stereo not given) came in with an MIC of 5.7 µg/mL (≈ 14.3 µM).

`CCn1cc(C(=O)N2N=C(c3cc4ccccc4o3)CC2c2ccc(N(C)C)cc2)c(=O)c2ccc(C)nc21` (stereo not given): the minimum inhibitory concentration (MIC) was found to be 10.6 µg/mL (≈ 20.4 µM).

With `O=C(c1ccncc1)N1N=C(c2cc3ccccc3o2)CC1c1ccccc1` (stereo not given), the MIC turned out to be 9.5 µg/mL (≈ 25.9 µM).

In the case of `O=C(c1ccncc1)N1N=C(c2cc3ccccc3o2)CC1c1ccccc1Cl` (stereo not given), the MIC was 9.5 µg/mL (≈ 23.6 µM).

For `O=C(c1ccncc1)N1N=C(c2cc3ccccc3o2)CC1c1ccc(Cl)cc1` (stereo not given), the MIC stood at 10.6 µg/mL (≈ 26.4 µM). Consider `O=C(c1ccncc1)N1N=C(c2cc3ccccc3o2)CC1c1ccco1` (stereo not given), for which inhibition of growth (MIC) required 10.4 µg/mL (≈ 29.1 µM). The result for `CCn1cc(C(=O)N2N=C(c3cc4ccccc4o3)CC2c2ccccc2[N+](=O)[O-])c(=O)c2ccc(C)nc21` (stereo not given) reads 3.6 µg/mL (≈ 6.9 µM).

`CCn1cc(C(=O)N2N=C(c3cc4ccccc4o3)CC2c2ccc(OC)cc2)c(=O)c2ccc(C)nc21` (stereo not given) yielded a minimal inhibitory concentration (MIC) of 8.5 µg/mL (≈ 16.8 µM). `O=C(c1ccncc1)N1N=C(c2cc3ccccc3o2)CC1/C=C/c1ccccc1` (stereo not given): the minimum inhibitory concentration (MIC) is 7.5 µg/mL (≈ 19.1 µM). Take `O=C(c1ccncc1)N1N=C(c2cc3ccccc3o2)CC1c1ccccc1O` (stereo not given): the MIC turned out to be 6.2 µg/mL (≈ 16.2 µM). For the molecule `O=C(c1ccncc1)N1N=C(c2cc3ccccc3o2)CC1c1ccccc1[N+](=O)[O-]` (stereo not given), the MIC amounted to 7.5 µg/mL (≈ 18.2 µM). The result for `CO[C@H]1/C=C/O[C@@]2(C)Oc3c(C)c(O)c4c(O)c(c(/C=N/N5CCN(C)CC5)c(O)c4c3C2=O)NC(=O)/C(C)=C\C=C\[C@H](C)[C@H](O)[C@@H](C)[C@@H](O)[C@@H](C)[C@H](OC(C)=O)[C@@H]1C` [RIFAMPIN] reads 4.2 µg/mL (≈ 5.1 µM); that for `CCn1cc(C(=O)N2N=C(c3cc4ccccc4o3)CC2c2ccc(OC)cc2O)c(=O)c2ccc(C)nc21` (stereo not given), 5.4 µg/mL (≈ 10.3 µM).

In turn, `CCn1cc(C(=O)N2N=C(c3cc4ccccc4o3)CC2c2ccccc2C(=O)O)c(=O)c2ccc(C)nc21` (stereo not given) returned a minimum inhibitory concentration (MIC) of 7.8 µg/mL (≈ 15 µM).

Molecule `CCn1cc(C(=O)N2N=C(c3cc4ccccc4o3)CC2c2ccco2)c(=O)c2ccc(C)nc21` (stereo not given) registered a minimal inhibitory concentration (MIC) of 8.5 µg/mL (≈ 18.2 µM). With `CCn1cc(C(=O)N2N=C(c3cc4ccccc4o3)CC2c2ccc(Cl)cc2)c(=O)c2ccc(C)nc21` (stereo not given), the MIC amounted to 6.3 µg/mL (≈ 12.3 µM).
